According to ChEMBL document CHEMBL1177685, “Novel structure-activity relationships and selectivity profiling of cage dimeric 1,4-dihydropyridines as multidrug resistance (MDR) modulators” (Bioorg Med Chem, 2010):

Key:
Assay type in all cases: cell-based
[1] = biological target: Multidrug resistance-associated protein 1 (Homo sapiens, UniProt P33527); experiment: Inhibition of MRP1 expressed in human A2780 cells at 10 uM relative to control; conditions: a2780, 10 µM
[2] = biological target: ATP-binding cassette sub-family C member 2 (Homo sapiens, UniProt Q92887); experiment: Inhibition of MRP2 expressed in human A2780 cells at 10 uM relative to control; conditions: a2780, 10 µM
Procedure, shortened: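 Cisplatin-induced A2780RCIS ovarian cells (maintained with cisplatin 10 ng/mL) and parental A2780P were seeded for 24 h, given fresh medium with inhibitor for 20 min at 37 °C, then carboxyfluorescein diacetate (2 µM final) for 40 min at 37 °C. After ice-cold PBS washes, 10,000 events were read by flow cytometry (488 nm excitation, 530 nm filter). MRP2 value = A2780RCIS uptake minus the MRP1-specific uptake in A2780P.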

L5178Y [3] = experiment: Inhibition of Pgp expressed in mouse L5178Y cells at 1 uM relative to control
Procedure, shortened: (§1)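 L5178Y mouse T lymphoma cells transduced with human mdr1 retrovirus (colchicine-selected) and parental L5178Y, 2×10^6/mL in serum-free McCoy's 5A, preincubated with inhibitor 10 min at rt. Rhodamine 123 (5.2 µM final) added for 20 min at 37 °C. Cells washed twice, resuspended in PBS, 1×10^4 cells read by flow cytometry. R = treated/untreated fluorescence ratio, divided by the parental-line ratio.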

L5178Y [4] = experiment: Inhibition of Pgp expressed in mouse L5178Y cells at 10 uM relative to control; procedure, shortened: as §1
[5] = biological target: T1, Broad substrate specificity ATP-binding cassette transporter ABCG2 (Homo sapiens, UniProt Q9UNQ0); experiment: Inhibition of BCRP expressed in human EPG-257RNOV cells at 1 uM relative to control
T1 sequence (Q9UNQ0 whole entry): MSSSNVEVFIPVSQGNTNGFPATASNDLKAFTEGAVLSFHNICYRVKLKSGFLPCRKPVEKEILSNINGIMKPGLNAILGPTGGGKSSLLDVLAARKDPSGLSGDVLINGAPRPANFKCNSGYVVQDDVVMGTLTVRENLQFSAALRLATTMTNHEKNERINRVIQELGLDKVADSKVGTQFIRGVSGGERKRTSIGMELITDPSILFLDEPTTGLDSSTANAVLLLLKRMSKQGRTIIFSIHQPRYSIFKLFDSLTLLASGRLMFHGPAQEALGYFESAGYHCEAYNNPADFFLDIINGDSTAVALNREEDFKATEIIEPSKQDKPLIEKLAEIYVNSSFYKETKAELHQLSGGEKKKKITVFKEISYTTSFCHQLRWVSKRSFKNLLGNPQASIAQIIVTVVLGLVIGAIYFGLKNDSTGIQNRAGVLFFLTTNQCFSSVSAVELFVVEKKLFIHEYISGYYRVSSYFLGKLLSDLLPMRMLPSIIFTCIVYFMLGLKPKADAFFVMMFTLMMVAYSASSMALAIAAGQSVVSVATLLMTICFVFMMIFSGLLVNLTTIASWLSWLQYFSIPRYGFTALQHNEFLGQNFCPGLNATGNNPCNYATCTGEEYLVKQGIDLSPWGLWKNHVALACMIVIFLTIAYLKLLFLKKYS
Procedure, shortened: (§2)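 BCRP-overexpressing EPG85-257RNOV gastric carcinoma cells (kept in medium with mitoxantrone 0.2 µg/mL), 0.5×10^6 cells/mL, exposed to inhibitor 20 min at 37 °C. Mitoxantrone (20 µM final) then added for 60 min at 37 °C. Cells trypsinized, washed in ice-cold PBS, 10,000 events read by flow cytometry (488 nm excitation, 670 nm filter). R = treated/untreated fluorescence quotient, divided by the same quotient in parental EPG85-257P.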

[6] = biological target: T1, Broad substrate specificity ATP-binding cassette transporter ABCG2; experiment: Inhibition of BCRP expressed in human EPG-257RNOV cells at 0.1 uM relative to control; procedure, shortened: as §2

Chain of ATP-binding cassette sub-family C member 2 (Q92887 whole entry): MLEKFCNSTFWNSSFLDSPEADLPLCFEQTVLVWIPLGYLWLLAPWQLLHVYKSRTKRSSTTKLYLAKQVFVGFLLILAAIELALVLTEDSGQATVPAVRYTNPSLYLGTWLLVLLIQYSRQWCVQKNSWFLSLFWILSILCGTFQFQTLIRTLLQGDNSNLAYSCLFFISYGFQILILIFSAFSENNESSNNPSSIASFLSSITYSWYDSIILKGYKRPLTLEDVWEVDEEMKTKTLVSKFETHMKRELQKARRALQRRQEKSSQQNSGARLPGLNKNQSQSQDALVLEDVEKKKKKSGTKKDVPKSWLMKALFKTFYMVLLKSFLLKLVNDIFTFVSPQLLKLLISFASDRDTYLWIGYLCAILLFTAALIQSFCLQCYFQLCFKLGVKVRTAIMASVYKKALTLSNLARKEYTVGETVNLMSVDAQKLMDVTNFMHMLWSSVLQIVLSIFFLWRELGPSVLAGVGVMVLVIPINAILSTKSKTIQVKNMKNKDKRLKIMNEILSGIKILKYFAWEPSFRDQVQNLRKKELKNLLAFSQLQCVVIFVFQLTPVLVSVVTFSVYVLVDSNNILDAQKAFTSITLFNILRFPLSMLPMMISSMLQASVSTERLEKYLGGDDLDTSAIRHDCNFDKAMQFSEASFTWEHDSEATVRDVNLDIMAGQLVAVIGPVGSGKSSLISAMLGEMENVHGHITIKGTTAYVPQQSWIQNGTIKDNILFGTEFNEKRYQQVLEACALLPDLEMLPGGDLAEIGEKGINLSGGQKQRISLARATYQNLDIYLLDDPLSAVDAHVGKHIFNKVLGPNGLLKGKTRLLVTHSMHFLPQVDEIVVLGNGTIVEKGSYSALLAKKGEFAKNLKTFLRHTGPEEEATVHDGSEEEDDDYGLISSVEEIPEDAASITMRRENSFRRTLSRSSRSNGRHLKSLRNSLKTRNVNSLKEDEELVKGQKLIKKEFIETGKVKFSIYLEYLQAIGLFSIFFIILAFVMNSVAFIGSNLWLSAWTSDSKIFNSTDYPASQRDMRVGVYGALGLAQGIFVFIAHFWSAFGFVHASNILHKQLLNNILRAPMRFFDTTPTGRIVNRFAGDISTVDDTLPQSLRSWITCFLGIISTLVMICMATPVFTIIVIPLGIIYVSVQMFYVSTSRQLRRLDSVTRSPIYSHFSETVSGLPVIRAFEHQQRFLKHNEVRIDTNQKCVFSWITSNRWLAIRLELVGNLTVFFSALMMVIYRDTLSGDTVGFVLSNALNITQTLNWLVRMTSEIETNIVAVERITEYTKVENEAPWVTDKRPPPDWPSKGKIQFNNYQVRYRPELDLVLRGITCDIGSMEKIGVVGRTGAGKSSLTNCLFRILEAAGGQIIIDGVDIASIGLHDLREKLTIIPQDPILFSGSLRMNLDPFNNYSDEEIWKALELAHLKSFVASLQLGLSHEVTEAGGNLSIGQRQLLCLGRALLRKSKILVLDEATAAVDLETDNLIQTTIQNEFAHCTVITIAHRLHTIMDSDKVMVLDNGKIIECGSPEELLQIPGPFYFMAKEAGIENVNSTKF
Chain of Multidrug resistance-associated protein 1 (P33527 whole entry): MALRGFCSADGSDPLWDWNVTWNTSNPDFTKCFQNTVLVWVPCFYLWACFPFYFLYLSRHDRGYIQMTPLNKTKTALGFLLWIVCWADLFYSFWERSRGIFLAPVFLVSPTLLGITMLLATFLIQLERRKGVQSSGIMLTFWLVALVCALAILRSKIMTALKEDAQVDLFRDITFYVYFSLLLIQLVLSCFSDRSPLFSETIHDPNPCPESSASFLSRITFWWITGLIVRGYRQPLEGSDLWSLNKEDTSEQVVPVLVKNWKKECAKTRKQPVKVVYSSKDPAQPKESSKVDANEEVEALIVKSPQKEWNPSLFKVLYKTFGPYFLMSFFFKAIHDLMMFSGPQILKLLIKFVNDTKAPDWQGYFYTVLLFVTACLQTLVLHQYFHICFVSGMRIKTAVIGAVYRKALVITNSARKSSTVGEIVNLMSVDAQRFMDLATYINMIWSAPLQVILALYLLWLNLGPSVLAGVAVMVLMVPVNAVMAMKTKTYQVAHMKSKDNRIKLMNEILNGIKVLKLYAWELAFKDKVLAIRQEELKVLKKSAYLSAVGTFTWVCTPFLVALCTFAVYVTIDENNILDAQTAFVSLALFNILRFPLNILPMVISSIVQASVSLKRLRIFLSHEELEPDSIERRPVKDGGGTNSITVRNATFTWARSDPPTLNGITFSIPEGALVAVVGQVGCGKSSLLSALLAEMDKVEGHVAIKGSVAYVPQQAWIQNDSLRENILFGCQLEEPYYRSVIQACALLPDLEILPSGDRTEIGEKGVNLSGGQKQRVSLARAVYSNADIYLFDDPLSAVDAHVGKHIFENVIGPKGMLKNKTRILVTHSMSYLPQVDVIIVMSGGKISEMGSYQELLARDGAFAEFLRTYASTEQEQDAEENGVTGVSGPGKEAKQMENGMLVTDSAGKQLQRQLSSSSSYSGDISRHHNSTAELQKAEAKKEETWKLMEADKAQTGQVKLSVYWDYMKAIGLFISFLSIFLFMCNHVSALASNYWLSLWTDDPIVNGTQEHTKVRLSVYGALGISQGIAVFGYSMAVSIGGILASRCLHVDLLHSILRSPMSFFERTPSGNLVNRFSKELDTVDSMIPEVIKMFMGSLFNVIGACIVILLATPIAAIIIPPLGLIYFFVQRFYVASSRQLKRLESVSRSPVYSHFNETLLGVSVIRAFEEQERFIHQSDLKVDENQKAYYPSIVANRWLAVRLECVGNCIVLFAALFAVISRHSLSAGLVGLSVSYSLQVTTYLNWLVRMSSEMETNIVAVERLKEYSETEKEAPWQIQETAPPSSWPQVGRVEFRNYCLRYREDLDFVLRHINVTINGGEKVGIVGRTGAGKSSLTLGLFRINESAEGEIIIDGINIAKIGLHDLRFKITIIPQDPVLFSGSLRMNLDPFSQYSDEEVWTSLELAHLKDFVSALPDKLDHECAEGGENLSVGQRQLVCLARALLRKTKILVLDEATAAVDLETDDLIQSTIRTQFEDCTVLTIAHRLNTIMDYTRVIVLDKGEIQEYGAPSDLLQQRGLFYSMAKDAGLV

Row | Ratio [1] | Ratio [2] | Ratio [5] | Ratio [6] | Structure (SMILES) | Ratio (L5178Y [3]) | Ratio (L5178Y [4])
1 | 4.1 | 0.75 |  |  | COc1ccc2c(c1)c(CC(=O)O)c(C)n2C(=O)c1ccc(Cl)cc1 [INDOMETHACIN] |  | 
2 | 1.1 | 0.9 |  |  | OC[C@]12C3N(Cc4cccnc4)C4[C@@]5(CO)C(N(Cc6cccnc6)C1[C@]3(CO)[C@@H]5c1ccccc1)[C@]4(CO)[C@@H]2c1ccccc1 | 1.2 | 1.1
3 | 1 | 1.56 | 3.5 | 1.4 | OC[C@]12C3N(Cc4ccccc4)C4[C@@]5(CO)C(N(Cc6ccccc6)C1[C@]3(CO)[C@@H]5c1ccc(OCc3ccccc3)cc1)[C@]4(CO)[C@@H]2c1ccc(OCc2ccccc2)cc1 | 3.3 | 47
4 | 4.8 | 1.25 | 6.1 | 1.5 | COc1ccc(CN2C3[C@]4(CO)C5N(Cc6ccc(OC)cc6)C6[C@@](CO)(C2[C@]6(CO)[C@H]4c2ccc(OC)cc2)[C@H](c2ccc(OC)cc2)[C@@]35CO)cc1 | 3.1 | 46
5 | 1.2 | 0.8 | 1.3 |  | OC[C@]12C3N(Cc4ccncc4)C4[C@@]5(CO)C(N(Cc6ccncc6)C1[C@]3(CO)[C@@H]5c1ccccc1)[C@]4(CO)[C@@H]2c1ccccc1 | 1.5 | 1.1
6 | 2.5 | 0.75 | 1.2 |  | OC[C@]12C3N(Cc4ccc(OCc5ccccc5)cc4)C4[C@@]5(CO)C(N(Cc6ccc(OCc7ccccc7)cc6)C1[C@]3(CO)[C@@H]5c1ccccc1)[C@]4(CO)[C@@H]2c1ccccc1 | 2.3 | 28
7 | 2.8 | 0.97 | 4.2 | 1.5 | OC[C@]12C3N(Cc4cccc(OCc5ccccc5)c4)C4[C@@]5(CO)C(N(Cc6cccc(OCc7ccccc7)c6)C1[C@]3(CO)[C@@H]5c1ccccc1)[C@]4(CO)[C@@H]2c1ccccc1 | 117 | 205
8 | 1.3 | 1.05 | 1.1 |  | OC[C@]12C3N(Cc4ccccc4)C4[C@@]5(CO)C(N(Cc6ccccc6)C1[C@]3(CO)[C@@H]5c1cccc(O)c1)[C@]4(CO)[C@@H]2c1cccc(O)c1 | 1.2 | 3
9 | 1.8 | 0.63 | 1.5 |  | OC[C@]12C3N(Cc4ccccc4)C4[C@@]5(CO)C(N(Cc6ccccc6)C1[C@]3(CO)[C@@H]5c1ccc(O)cc1)[C@]4(CO)[C@@H]2c1ccc(O)cc1 | 1.3 | 1.5
10 | 2.3 | 1.02 | 1.9 | 1.1 | OC[C@]12C3N(Cc4ccccc4)C4[C@@]5(CO)C(N(Cc6ccccc6)C1[C@]3(CO)[C@@H]5c1ccccc1)[C@]4(CO)[C@@H]2c1ccccc1 | 4.1 | 29
11 | 1.6 | 0.82 | 1.1 |  | OC[C@]12C3N(Cc4ccc(O)cc4)C4[C@@]5(CO)C(N(Cc6ccc(O)cc6)C1[C@]3(CO)[C@@H]5c1ccccc1)[C@]4(CO)[C@@H]2c1ccccc1 | 1.5 | 3.3
12 | 1.9 | 0.97 | 2.8 | 1.3 | OC[C@]12C3N(Cc4ccccc4)C4[C@@]5(CO)C(N(Cc6ccccc6)C1[C@]3(CO)[C@@H]5c1cccc(OCc3ccccc3)c1)[C@]4(CO)[C@@H]2c1cccc(OCc2ccccc2)c1 | 65 | 125
13 | 3.4 | 1.1 | 3.2 | 1.2 | COc1ccc(CN2C3[C@]4(CO)C5N(Cc6ccc(OC)cc6)C6[C@@](CO)(C2[C@]6(CO)[C@H]4c2ccccc2)[C@H](c2ccccc2)[C@@]35CO)cc1 | 3.5 | 13
14 | 2.2 | 0.74 | 1.2 |  | OC[C@]12C3N(Cc4ccccc4)C4[C@@]5(CO)C(N(Cc6ccccc6)C1[C@]3(CO)[C@@H]5c1ccncc1)[C@]4(CO)[C@@H]2c1ccncc1 | 2.4 | 7.7

Row | Structure (SMILES) | Ratio [1] | Ratio [2] | Ratio [5] | Ratio [6] | Ratio (L5178Y [3]) | Ratio (L5178Y [4])
15 | COc1ccc2c3c([nH]c2c1)[C@H](C=C(C)C)N1C(=O)[C@@H]2CCCN2C(=O)[C@@H]1C3 [FUMITREMORGIN] |  |  | 6 | 1.9 |  | 
